Reference: ChEMBL document CHEMBL5252669, “Semisynthetic blasticidin S ester derivatives show enhanced antibiotic activity” (RSC Med Chem, 2023)
Values after ≈ are worked out from the molar mass of the structure shown. Active and inactive are the calls of the source. The calls are words filed in the database; no cut-off is given here.

Assays:
Staphylococcus aureus [1] = assay: Antibacterial activity against wild type Staphylococcus aureus 8810 incubated for 16 hrs by broth microdilution method; type: functional, organism-based; conditions: for IC50: Staphylococcus aureus, 8810, 16 h; for MIC: Staphylococcus aureus, 8810, time 16 hrs
How it was run: (§1)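 Cation-adjusted Mueller-Hinton broth microdilution. Overnight cultures from single colonies were diluted to OD600 0.004. Final compound range was 256–2 μg mL−1 in 1:1 methanol/water vehicle, with doxycycline and vehicle controls. Plates were incubated 16 h at 37 °C. OD600 was normalized to controls, and MIC was the lowest concentration inhibiting >90% growth. Two biological replicates in duplicate; reported as a range.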

Staphylococcus aureus [2] = assay: Potency index, ratio of blasticidin-S MIC to test compound MIC for Staphylococcus aureus; type: functional
[3] = Selectivity index, ratio of CC50 for human MRC5 cells to IC50 for methicillin resistant Staphylococcus aureus; type: toxicity; conditions: read-out: Ratio CC50/IC50
Saccharomyces cerevisiae = assay: Antifungal activity against Saccharomyces cerevisiae incubated for 16 hrs by broth microdilution method; type: functional
Staphylococcus aureus [4] = assay: Antibacterial activity against NorA deleted Staphylococcus aureus incubated for 16 hrs by broth microdilution method; type: functional, organism-based; conditions: for IC50: 16 h; for MIC: time 16 hrs; how it was run: as §1
Enterococcus faecalis [5] = assay: Antibacterial activity against Enterococcus faecalis ATCC 29212 incubated for 20 hrs by broth microdilution method; conditions: ATCC 29212, 20 h
Acinetobacter baumannii [6] = assay: Potency index, ratio of blasticidin-S MIC to test compound MIC for Acinetobacter baumannii; type: functional
[7] = Selectivity index, ratio of CC50 for human MRC5 cells to IC50 for NorA deleted Staphylococcus aureus; type: toxicity; conditions: read-out: Ratio CC50/IC50
Escherichia coli = assay: Potency index, ratio of blasticidin-S MIC to test compound MIC for Escherichia coli; type: functional
[8] = Selectivity index, ratio of CC50 for human MRC5 cells to IC50 for Staphylococcus aureus; type: toxicity; conditions: read-out: Ratio CC50/IC50
[9] = Selectivity index, ratio of CC50 for human MRC5 cells to IC50 for vancomycin-resistant Enterococcus; type: toxicity; conditions: read-out: Ratio CC50/IC50
Klebsiella pneumoniae = assay: Antibacterial activity against Klebsiella pneumoniae ATCC 29665 incubated for 16 hrs by broth microdilution method; type: functional, organism-based; conditions: for IC50: ATCC 29665, 16 h; for MIC: ATCC 29665, time 16 hrs
Candida albicans [10] = assay: Antifungal activity against Candida albicans incubated for 16 hrs by broth microdilution method; type: functional
Enterococcus [11] = assay: Antibacterial activity against vancomycin-resistant Enterococcus incubated for 20 hrs by broth microdilution method
[12] = Selectivity index, ratio of CC50 for human MRC5 cells to IC50 for Enterococcus faecalis ATCC 29212; type: toxicity; conditions: read-out: Ratio CC50/IC50
[13] = Cytotoxicity against human MRC5 cells incubated for 24 hrs by MTS assay; type: toxicity, cell-based
How it was run: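 MRC-5 lung fibroblasts seeded 5000 per well; medium replaced with compound 16–192 μg mL−1 or matching 1:1 methanol:water vehicle; 24 h, then MTS 3–4 h; absorbance 490 nm; viability relative to untreated cells, normalized to vehicle; CC50 from two independent assays in duplicate, mean ± SD.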

Acinetobacter baumannii [14] = assay: Antibacterial activity against Acinetobacter baumannii ATCC 17978 incubated for 16 hrs by broth microdilution method; type: functional, organism-based; conditions: for IC50: ATCC 17978, 16 h; for MIC: ATCC 17978, time 16 hrs
Pseudomonas aeruginosa = assay: Antibacterial activity against MexAB-OprM deleted Pseudomonas aeruginosa incubated for 16 hrs by broth microdilution method; type: functional, organism-based; conditions: for IC50: 16 h; for MIC: time 16 hrs
[15] = Selectivity index, ratio of CC50 for human MRC5 cells to IC50 for MexAB-OprM deleted Pseudomonas aeruginosa; type: toxicity; conditions: read-out: Ratio CC50/IC50
[16] = Selectivity index, ratio of CC50 for human MRC5 cells to IC50 for Acinetobacter baumannii ATCC 17978; type: toxicity; conditions: read-out: Ratio CC50/IC50
[17] = Selectivity index, ratio of CC50 for human MRC5 cells to IC50 for Klebsiella pneumoniae ATCC 29665; type: toxicity; conditions: read-out: Ratio CC50/IC50
Staphylococcus aureus [18] = assay: Antibacterial activity against methicillin resistant Staphylococcus aureus ATCC 43300 incubated for 16 hrs by broth microdilution method; type: functional, organism-based; conditions: for IC50: ATCC 43300, 16 h; for MIC: ATCC 43300, time 16 hrs; how it was run: as §1
Staphylococcus aureus [19] = assay: Antibacterial activity against NorA deleted Staphylococcus aureus assessed as zone of inhibition incubated for 18 hrs by spot on lawn assay; type: functional, organism-based
How it was run: (§2)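 Overnight LB cultures diluted to OD600 0.01 in 0.7% LB top agar, overlaid on 1.5% LB agar; 5 mg mL−1 aqueous compound spotted at 35, 25, 10 and 5 μg with 1:1 water/methanol vehicle spot; 37 °C, 18 h; inhibition zone diameter measured by ruler.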

Candida albicans [20] = assay: Antifungal activity against Candida albicans assessed as zone of inhibition incubated for 18 hrs by spot on lawn assay; type: functional, organism-based; how it was run: as §2
Enterococcus faecalis [21] = assay: Antibacterial activity against Enterococcus faecalis ATCC 29212 assessed as zone of inhibition incubated for 18 hrs by spot on lawn assay; type: functional, organism-based; how it was run: as §2
Staphylococcus aureus [22] = assay: Antibacterial activity against Staphylococcus aureus assessed as zone of inhibition incubated for 18 hrs by spot on lawn assay; type: functional, organism-based; how it was run: as §2
Enterococcus [23] = assay: Antibacterial activity against vancomycin-resistant Enterococcus assessed as zone of inhibition incubated for 18 hrs by spot on lawn assay; type: functional, organism-based
How it was run: (§3)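 Spot-on-lawn assay. Plates of 1.5% agar in LB were overlaid with 0.7% LB agar seeded with overnight culture at 0.01 OD600. Aqueous 5 mg mL−1 solutions were spotted at 35, 25, 10 and 5 μg, with a 1:1 water/methanol vehicle spot. After 18 h at 37 °C, inhibition zone diameters were measured with a ruler.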

Staphylococcus aureus [24] = assay: Antibacterial activity against methicillin resistant Staphylococcus aureus assessed as zone of inhibition incubated for 18 hrs by spot on lawn assay; type: functional, organism-based; how it was run: as §3

Question: With `CN(CC[C@H](N)CC(=O)N[C@H]1C=C[C@H](n2ccc(N)nc2=O)O[C@@H]1C(N)=O)C(=N)N.Cl.Cl.Cl` as the compound, how does the IC50 (Staphylococcus aureus [1]) read?
Answer: 15.2 µg/mL

Question: And the MIC (Staphylococcus aureus [1])?
Answer: 32 µg/mL

Question: What about the PI (Staphylococcus aureus [2]) of the same compound?
Answer: 8

Question: What about the selectivity ratio [3] of the same compound?
Answer: 0.6

Question: And the MIC (Saccharomyces cerevisiae)?
Answer: 64 µg/mL

Question: What about the IC50 (Staphylococcus aureus [4]) of the same compound?
Answer: 41.6 µg/mL

Question: What about the MIC (Staphylococcus aureus [4]) of the same compound?
Answer: 64 µg/mL

Question: And the IC50 (Enterococcus faecalis [5])?
Answer: 12.9 µg/mL

Question: And the MIC (Enterococcus faecalis [5])?
Answer: 32 µg/mL

Question: What about the PI (Acinetobacter baumannii [6]) of the same compound?
Answer: 16

Question: And the selectivity ratio [7]?
Answer: 0.2

Question: And the PI (Escherichia coli)?
Answer: 8

Question: And the selectivity ratio [8]?
Answer: 0.6

Question: What about the selectivity ratio [9] of the same compound?
Answer: 0.1

Question: And the IC50 (Klebsiella pneumoniae)?
Answer: 9.3 µg/mL

Question: And the MIC (Klebsiella pneumoniae)?
Answer: 16 µg/mL

Question: And the MIC (Candida albicans [10])?
Answer: 256 µg/mL

Question: What about the IC50 (Enterococcus [11]) of the same compound?
Answer: 69.6 µg/mL

Question: What about the MIC (Enterococcus [11]) of the same compound?
Answer: 128 µg/mL

Question: What about the selectivity ratio [12] of the same compound?
Answer: 0.7

Question: What about the CC50 at 24 h [13] of the same compound?
Answer: 9.4 µg/mL

Question: What about the IC50 (Acinetobacter baumannii [14]) of the same compound?
Answer: 3 µg/mL

Question: And the MIC (Acinetobacter baumannii [14])?
Answer: 8 µg/mL

Question: And the IC50 (Pseudomonas aeruginosa)?
Answer: 19.7 µg/mL

Question: And the MIC (Pseudomonas aeruginosa)?
Answer: 64 µg/mL

Question: And the selectivity ratio [15]?
Answer: 0.5

Question: And the selectivity ratio [16]?
Answer: 3

Question: What about the selectivity ratio [17] of the same compound?
Answer: 1

Question: And the IC50 (Staphylococcus aureus [18])?
Answer: 15.4 µg/mL

Question: What about the MIC (Staphylococcus aureus [18]) of the same compound?
Answer: 32 µg/mL

Question: What does the source list for `C#CCCCOC(=O)[C@H]1O[C@@H](n2ccc(N)nc2=O)C=C[C@@H]1NC(=O)C[C@@H](N)CCN(C)C(=N)N`?
Answer: IC50 (Staphylococcus aureus [1]): 19.3 µg/mL (≈ 39.5 µM); MIC (Staphylococcus aureus [1]): 64 µg/mL (≈ 131 µM); selectivity ratio [3]: 1.7; Activity (Staphylococcus aureus [19]): Active; MIC (Saccharomyces cerevisiae): 64 µg/mL (≈ 131 µM); IC50 (Staphylococcus aureus [4]): 36 µg/mL (≈ 73.7 µM); MIC (Staphylococcus aureus [4]): 64 µg/mL (≈ 131 µM); IC50 (Enterococcus faecalis [5]): 12.2 µg/mL (≈ 25 µM); MIC (Enterococcus faecalis [5]): 32 µg/mL (≈ 65.5 µM); Activity (Candida albicans [20]): inactive; selectivity ratio [7]: 1.4; selectivity ratio [8]: 2.6; selectivity ratio [9]: 0.7; Activity (Enterococcus faecalis [21]): Active; IC50 (Klebsiella pneumoniae): 92.3 µg/mL (≈ 189 µM); MIC (Klebsiella pneumoniae): > 128 µg/mL; MIC (Candida albicans [10]): > 128 µg/mL; IC50 (Enterococcus [11]): 72.1 µg/mL (≈ 148 µM); MIC (Enterococcus [11]): 128 µg/mL (≈ 262 µM); selectivity ratio [12]: 4.1; CC50 at 24 h [13]: 50.4 µg/mL (≈ 103 µM); IC50 (Acinetobacter baumannii [14]): 61.5 µg/mL (≈ 126 µM); MIC (Acinetobacter baumannii [14]): > 128 µg/mL; Activity (Staphylococcus aureus [22]): Active; Activity (Enterococcus [23]): Active; IC50 (Pseudomonas aeruginosa): 74.3 µg/mL (≈ 152 µM); MIC (Pseudomonas aeruginosa): > 128 µg/mL; selectivity ratio [15]: 0.7; selectivity ratio [16]: 0.8; Activity (Staphylococcus aureus [24]): Active; selectivity ratio [17]: 0.5; IC50 (Staphylococcus aureus [18]): 29.2 µg/mL (≈ 59.8 µM); MIC (Staphylococcus aureus [18]): 64 µg/mL (≈ 131 µM)

Question: What does the source list for `COC(=O)[C@H]1O[C@@H](n2ccc(N)nc2=O)C=C[C@@H]1NC(=O)C[C@@H](N)CCN(C)C(=N)N`?
Answer: IC50 (Staphylococcus aureus [1]): 11.4 µg/mL (≈ 26.1 µM); MIC (Staphylococcus aureus [1]): 32 µg/mL (≈ 73.3 µM); selectivity ratio [3]: 1.7; Activity (Staphylococcus aureus [19]): Active; MIC (Saccharomyces cerevisiae): 32 µg/mL (≈ 73.3 µM); IC50 (Staphylococcus aureus [4]): 21.5 µg/mL (≈ 49.3 µM); MIC (Staphylococcus aureus [4]): 32 µg/mL (≈ 73.3 µM); IC50 (Enterococcus faecalis [5]): 9.2 µg/mL (≈ 21.1 µM); MIC (Enterococcus faecalis [5]): 16 µg/mL (≈ 36.7 µM); Activity (Candida albicans [20]): inactive; selectivity ratio [7]: 0.8; selectivity ratio [8]: 1.6; selectivity ratio [9]: 0.6; Activity (Enterococcus faecalis [21]): Active; IC50 (Klebsiella pneumoniae): 34.3 µg/mL (≈ 78.6 µM); MIC (Klebsiella pneumoniae): 64 µg/mL (≈ 147 µM); MIC (Candida albicans [10]): > 256 µg/mL; IC50 (Enterococcus [11]): 31 µg/mL (≈ 71 µM); MIC (Enterococcus [11]): 64 µg/mL (≈ 147 µM); selectivity ratio [12]: 2; CC50 at 24 h [13]: 18.3 µg/mL (≈ 41.9 µM); IC50 (Acinetobacter baumannii [14]): 10.2 µg/mL (≈ 23.4 µM); MIC (Acinetobacter baumannii [14]): 32 µg/mL (≈ 73.3 µM); Activity (Staphylococcus aureus [22]): Active; Activity (Enterococcus [23]): Active; IC50 (Pseudomonas aeruginosa): 35.1 µg/mL (≈ 80.4 µM); MIC (Pseudomonas aeruginosa): 128 µg/mL (≈ 293 µM); selectivity ratio [15]: 0.5; selectivity ratio [16]: 1.8; Activity (Staphylococcus aureus [24]): Active; selectivity ratio [17]: 0.5; IC50 (Staphylococcus aureus [18]): 10.4 µg/mL (≈ 23.8 µM); MIC (Staphylococcus aureus [18]): 16 µg/mL (≈ 36.7 µM)
